Screening results: PubChem BioAssay, several laboratories
CXCR6 block = inhibitors of human CXCR6 receptor. O00574. CHO-K1 PathHunter CXCR6 beta-arrestin, luminescence. inhibition, % at 20 µM. 360,000 compounds, 0.36% hits. AID 602244; in the data active = inhibition above about 34%, passing the limit was not always enough;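 also: antagonist mode with CXCL16 agonist at 10 nM final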
EBI2 antag = antagonists of human EBI2 receptor; AID 651636; P32249; inhibition, % at 5 µM; 360,000 compounds, 0.81% hits; EBI2 beta-arrestin recruitment, luminescence, 7a,25-OHC stimulated; in the data active = inhibition above about 38%;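 also: enzyme fragment complementation signal reports receptor beta-arrestin coupling in cells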
APJ antagonist = antagonists of human APJ apelin receptor. P35414. CHO-K1 APJ beta-arrestin complementation, luminescence. inhibition, % at 20 µM. 330,000 compounds, 0.32% hits;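 active = inhibition above about 40% at 20 µM, limit read from the data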;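 also: cells challenged with 10 nM apelin-13 agonist together with compound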
APJ agonist = APJ receptor agonism | P35414 | AID 2520 | activation, % at 20 µM | CHO-K1 APJ PathHunter beta-arrestin, luminescence; 0% DMSO wells, 100% apelin | 330,000 compounds, 0.11% hits;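 active = activation more than six SD over the plate average, tested at 20 µM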
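Assay system: CHO-K1 cells stably expressing ProLink-tagged human APJ and arrestin–beta-gal acceptor. Compound dosing: 20 µM single point, 1% DMSO. Times: 16-18 h seeding, 90 min dark compound exposure, 60 min detection. Detection: beta-gal luminescence. Evaluation: APJ–arrestin association signal. Controls: negative DMSO alone, positive Apelin-13 at 10 nM.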
HTR2A ag = mouse HTR2A agonism via beta-arrestin recruitment; activation, % at 7.6 µM; 360,000 compounds, 0.66% hits; AID 624169; CHO-K1 mHTR2A beta-arrestin complementation, luminescence; percent of 30 µM serotonin response;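 active = activation above a run cutoff, the mean activation of all tested compounds plus 3 SD, cut at about 14% in these data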
CCR6 antag = blocks CCL20-driven beta-arrestin recruitment at human CCR6; CHO-K1 CCR6 PathHunter beta-arrestin, luminescence, CCL20-stimulated; inhibition, % at 20 µM; 340,000 compounds, 0.49% hits; AID 493098;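 active = compounds whose inhibition of the agonist-driven luminescence signal at 20 µM reaches about 50%, limit read from the data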;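 also: cells stimulated with CCL20 at 14 nM final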
MOR ag counter = activates human mu opioid receptor in HTR2A counterscreen; 2,300 compounds, 5.3% hits; U2OS OPRM1 beta-arrestin PathHunter, luminescence; DMSO 0%, DAMGO 9.3 µM 100%; activation, % at 9.3 µM; shares compounds with HTR2A ag;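 active = mean activation above the mean of DMSO-only wells plus 3 SD, cut at about 0.5% in these data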
Target sequence (P35372 whole entry, looked up): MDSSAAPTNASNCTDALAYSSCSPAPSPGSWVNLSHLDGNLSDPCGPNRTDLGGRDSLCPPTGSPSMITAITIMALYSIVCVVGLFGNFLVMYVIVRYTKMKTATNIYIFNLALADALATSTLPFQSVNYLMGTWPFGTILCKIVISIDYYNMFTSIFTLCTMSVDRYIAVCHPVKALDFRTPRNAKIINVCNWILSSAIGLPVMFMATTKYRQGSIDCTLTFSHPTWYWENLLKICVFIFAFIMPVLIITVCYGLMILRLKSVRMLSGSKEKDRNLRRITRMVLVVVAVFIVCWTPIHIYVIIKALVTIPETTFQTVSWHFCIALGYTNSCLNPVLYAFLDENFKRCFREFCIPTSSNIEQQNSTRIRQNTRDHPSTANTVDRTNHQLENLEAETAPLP
m5-HT2A ag conf = mouse HTR2A agonism confirmed. shares compounds with HTR2A ag. CHO-K1 PathHunter beta-arrestin recruitment, luminescence; DMSO 0%, 30 µM serotonin 100%. activation, % at 7.6 µM. 2,300 compounds, 19% hits;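 active = mean activation across triplicates above the hit threshold derived in the original primary screen, cut at about 15% in these data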
A number is an active result; . = inactive; / = not tested or not shown. In the library only some 2.2% were active in any assay of this set; here they are far more common.

SMILES	CXCR6 block	EBI2 antag	APJ antagonist	APJ agonist	HTR2A ag	CCR6 antag	MOR ag counter	m5-HT2A ag conf
CCOC(=O)Nc1ccc2c(c1)C(=NNC(=S)NC)c1ccccc1-2	.	.	/	/	.	/	/	/
Cc1nn(-c2ccccc2)c(N2CCCC2)c1/C=N/NC(=O)c1cc(-c2ccccn2)nc2ccccc12	.	.	.	.	15	.	.	.
Cc1nnc(SCC(=O)Nc2cc(Cl)ccc2Cl)n1CC1CCCO1 (stereo not given)	.	.	.	.	17	.	.	.
COc1cccc(NC(=O)c2cnc(NS(=O)(=O)c3ccccc3)nc2)c1	.	.	/	/	.	/	/	/
C=C1CCN(C(CC(C)C)C(=O)OC)S(=O)(=O)c2ccccc21 (stereo not given)	.	.	.	.	.	.	/	/
Cc1csc2c(N3CCN(C(=O)Nc4ccc(OC(F)(F)F)cc4)CC3)ncnc12	.	.	.	.	14.4	.	.	.
COc1ccc(NC(=O)CN(C)CC(=O)NCC(=O)Nc2ccc(F)cc2)cc1	.	.	.	.	16	.	.	.
CC1(Cc2ccc(OC(F)(F)F)cc2)C(=O)Nc2ccc(S(=O)(=O)NC3CCCCC3)cc21 (stereo not given)	.	.	/	/	.	/	/	/
Brc1ccc(CN2CCN(c3ccccn3)CC2)s1	.	.	.	.	29.5	.	.	98.1
CCOC(=O)c1c(S(=O)(=O)NCCc2ccc(OC)c(OC)c2)c(C)n(C)c1C	.	.	.	.	16	.	.	.
CCOc1ccc(C(=O)Nc2ccc(NC(=O)c3ccccc3)cc2)cc1Br	.	.	.	.	25	.	.	.
Cc1ccccc1NC(=O)Cc1nc(COC(=O)COc2cccc(C)c2C)cs1	.	.	.	.	15	.	.	.
O=C(Nc1ccccc1)Nc1nnc(-c2cccs2)s1	.	.	.	.	21.3	.	.	.
COCCCN1C(=O)C(CC(=O)NCc2ccco2)CC(C(=O)N(C(C)C)C(C)C)=C1C (stereo not given)	.	.	/	/	.	/	/	/
Cn1c(=O)c2c(ncn2CC(=O)OCC(=O)c2ccc(Br)cc2)n(C)c1=O	.	.	/	/	.	/	/	/
CCOc1ccc2nc(COC(=O)c3cccs3)c(C(C)=O)[n+]([O-])c2c1	.	.	.	.	.	.	/	/
CCS(=O)(=O)Nc1ccc(-c2nc3cccnc3s2)cc1	.	.	.	.	26.9	.	.	.
COc1cccc(-c2cccc(-c3nc(C(=O)NCCCN4CCOCC4)cc4c3[C@H](CCO)N(S(=O)C(C)(C)C)C4)c2)c1 (stereo not given in full)	.	.	/	/	.	/	/	/
CCc1ccc(NC(=O)CSc2nc3ccccc3c(=O)n2CCCN2CCC(C)CC2)cc1	.	.	.	.	47.8	.	.	20.1
Cc1ccc(S(=O)(=O)N2CCN(C(=O)CSCc3ccc(C(C)C)cc3)CC2)cc1	.	.	.	.	15	.	.	.
COc1ccc(-c2cc(-c3ccccc3)nc3ncnn23)cc1	.	.	.	.	.	.	/	/
Cc1ccc(C)c(S(=O)(=O)N2CCN(CC(=O)Nc3ccc4c(c3)OCCO4)CC2)c1	.	.	.	.	.	.	/	/
CCc1ccc(S(=O)(=O)Nc2ccncc2)cc1	.	.	.	.	15	.	.	.
O=C(CCCOc1ccccc1)N1CCN(S(=O)(=O)c2cccc(F)c2)CC1	.	.	.	.	.	.	/	/
NC(COCc1ccccc1)c1csc(Nc2ccc(C(=O)NCCO)cc2)n1 (stereo not given)	.	.	/	/	.	/	/	/
SMILES	CXCR6 block	EBI2 antag	APJ antagonist	APJ agonist	HTR2A ag	CCR6 antag	MOR ag counter	m5-HT2A ag conf
NC(=O)c1nc(C(=O)N2CCN(c3ccccc3)CC2)c2ccccc2n1	.	.	.	.	18.0	.	.	.
O=C(NCc1ccncc1)[C@@H]1CCCN1C(=O)[C@@H]1CCCN1C(=O)c1cccc2ccccc12	.	.	/	/	.	/	/	/
CCOC(=O)CC(S(=O)(=O)c1ccccc1)S(=O)(=O)c1ccccc1	.	.	/	/	.	/	/	/
COc1ccc(C)cc1S(=O)(=O)n1c([N+](=O)[O-])cnc1C	.	.	.	.	15	.	.	.
O=C(NCc1ccc(F)cc1)c1ccc(S(=O)(=O)N2CCCCC2)cc1	.	.	.	.	.	.	/	/
CC(C)C[C@H]1CN(CCCC[C@H]2CNC(=O)C(=O)N2CCC2CCCCC2)C(=O)C(=O)N1CCc1ccccc1	.	.	/	/	.	/	/	/
Cc1ccc(C)c(N2CCN(C(=O)C3CCCN(c4ncnc5c4nc4n5CCCCC4)C3)CC2)c1 (stereo not given)	.	.	.	.	.	.	/	/
Cc1nn(-c2ccccc2)c(Cl)c1CN(C(=O)CCl)c1ccc(Cl)cc1	.	.	/	/	.	.	/	/
Cc1ccc(N2CCN(C(=O)C3CCCN(c4ncnc5c4nc4n5CCCCC4)C3)CC2)c(C)c1 (stereo not given)	.	.	.	.	15	.	.	.
CCC(c1nnnn1C(C)(C)C)N1CCN(C/C=C/c2ccccc2)CC1 (stereo not given)	.	.	/	/	15	/	.	38
COC(CNC(=O)c1ccc2c(c1)nc(C)n2-c1ccc(F)c(F)c1)OC	.	.	.	.	15.0	.	.	.
Cc1ccc(NC(=O)CSc2nc3ccccc3c(=O)n2CCCN2CCCCC2)cc1C	.	.	.	.	15.6	.	.	.
CCCc1nc2nc(C)c(NS(=O)(=O)c3ccc(CC(C)C)cc3)c(=O)n2[nH]1	.	.	.	.	16	.	.	.
O=C1[C@H]2[C@@H](c3ccccc3)N[C@]3(CCCN(Cc4ccc(Br)cc4)C3=O)[C@H]2C(=O)N1Cc1ccccc1	.	.	/	/	.	/	/	/
OCCCNc1ncnc2c1ncn2[C@H]1CN(Cc2ccc(Cl)cc2)C[C@@H](CO)O1	.	.	/	/	.	/	/	/
CC1(C(=O)NS(=O)(=O)c2cccc(OC(F)F)c2)CCN1C(=O)c1cccc(F)c1 (stereo not given)	.	.	/	/	.	/	/	/
COc1ccc(N2CCN(C(=O)c3ccc(CNS(=O)(=O)c4cc(C)ccc4C)cc3)CC2)cc1	.	.	.	.	25	.	.	.
CC1(C(=O)Nc2cnc3ccccc3c2)CCN1Cc1cc2ccccc2o1 (stereo not given)	.	.	/	/	.	/	/	/
O=C(COc1ccc(-c2nnc(N3CCCCC3)c3ccccc23)cc1)N1CCCCC1	.	.	.	.	.	.	/	/
CC(Oc1ccccc1)C(=O)N1CCC2(CC1)Oc1ccc(F)cc1C(=O)C21CC(c2ccc(Cl)cc2)=NO1 (stereo not given)	.	.	.	.	.	.	/	/
